Activity calls are given as the source filed them. No cut-off for these calls is given here.
Experiments:
[1] = target: Tyrosine-protein kinase receptor UFO (Homo sapiens) (UniProt P30530); test: Inhibition of AXL (unknown origin) at 100 nM in the presence of ATP by Kinome scan method relative to control
[2] = target: Dual specificity tyrosine-phosphorylation-regulated kinase 4 (Homo sapiens) (UniProt Q9NR20); test: Inhibition of DYRK4 (unknown origin) at 123 nM in the presence of ATP by Kinome scan method relative to control; details: time > 6.0 hrs
HCT-116 [3] = test: Induction of cell cycle arrest in human HCT-116 cells assessed as S phase at 0.1 uM incubated for 6 hrs by flow cytometry analysis (Rvb=39.3%); assay type: functional
[4] = target: Dual specificity protein kinase CLK1 (Homo sapiens) (UniProt P49759); test: Inhibition of CLK (unknown origin) in human MDA-MB-468 cells assessed as SRSF4 phosphorylation level incubated for 3 hrs by immunoblot analysis; assay type: cell-based
HCT-116 [5] = test: Induction of cell cycle arrest in human HCT-116 cells assessed as G2/M phase at 10 uM incubated for 24 hrs by flow cytometry analysis (Rvb=17.9%); assay type: functional
HCT-116 [6] = test: Induction of cell cycle arrest in human HCT-116 cells assessed as sub G0/G1 phase at 0.5 uM incubated for 24 hrs by flow cytometry analysis (Rvb=2.5%); assay type: functional
[7] = target: T1, Cyclin-dependent kinase 5/CDK5 activator 1 (Homo sapiens) (UniProt Q00535+Q15078); test: Inhibition of CDK5/p25 (unknown origin) at 100 nM in the presence of ATP by Kinome scan method relative to control; assay type: protein-complex assay
[8] = target: Ephrin type-A receptor 1 (Homo sapiens) (UniProt P21709); test: Inhibition of EPHA1 (unknown origin) at 100 nM in the presence of ATP by Kinome scan method relative to control
[9] = target: Homeodomain-interacting protein kinase 2 (Homo sapiens) (UniProt Q9H2X6); test: Inhibition of HIPK2 (unknown origin) at 100 nM in the presence of ATP by Kinome scan method relative to control
[10] = target: PI3-kinase p110-alpha/p85-alpha (Homo sapiens) (UniProt P27986+P42336); test: Inhibition of PIK3CA/PIK3R1 (unknown origin) at 1000 nM in the presence of ATP by Kinome scan method relative to control; assay type: protein-complex assay
HCT-116 [11] = test: Induction of cell cycle arrest in human HCT-116 cells assessed as S phase at 0.5 uM incubated for 24 hrs by flow cytometry analysis (Rvb=46.4%); assay type: functional
HCT-116 [12] = test: Induction of cell cycle arrest in human HCT-116 cells assessed as G2/M phase at 5 uM incubated for 6 hrs by flow cytometry analysis (Rvb=25.8%); assay type: functional
HCT-116 [13] = test: Induction of apoptosis in human HCT-116 cells assessed as late apoptosis at 1 uM incubated for > 6 hrs by annexin V/PI staining based analysis (Rvb=6.12%); assay type: functional
[14] = target: Mitogen-activated protein kinase 14 (Homo sapiens) (UniProt Q16539); test: Inhibition of MAPK14 (unknown origin) at 100 nM in the presence of ATP by Kinome scan method relative to control
HCT-116 [15] = test: Induction of cell cycle arrest in human HCT-116 cells assessed as G0/G1 phase at 1 uM incubated for 6 hrs by flow cytometry analysis (Rvb=35.0%); assay type: functional
HCT-116 [16] = test: Induction of cell cycle arrest in human HCT-116 cells assessed as G0/G1 phase at 1 uM incubated for 24 hrs by flow cytometry analysis (Rvb=35.7%); assay type: functional
[17] = target: T1, Cyclin-dependent kinase 5/CDK5 activator 1 (Homo sapiens); test: Inhibition of CDK5/p35 (unknown origin) at 1000 nM in the presence of ATP by Kinome scan method relative to control; assay type: protein-complex assay
[18] = target: Aurora kinase A (Homo sapiens) (UniProt O14965); test: Inhibition of AURKA (unknown origin) at 100 nM in the presence of ATP by Kinome scan method relative to control
[19] = target: Dual specificity tyrosine-phosphorylation-regulated kinase 4 (Homo sapiens) (UniProt Q9NR20); test: Inhibition of DYRK4 (unknown origin) at 1110 nM in the presence of ATP by Kinome scan method relative to control; details: time > 6.0 hrs
[20] = target: Dual specificity mitogen-activated protein kinase kinase 2 (Homo sapiens) (UniProt P36507); test: Inhibition of MAP2K2 (unknown origin) at 100 nM in the presence of ATP by Kinome scan method relative to control
[21] = target: Mitogen-activated protein kinase 9 (Homo sapiens) (UniProt P45984); test: Inhibition of MAPK9 (unknown origin) at 1000 nM in the presence of ATP by Kinome scan method relative to control
[22] = target: Inhibitor of nuclear factor kappa-B kinase subunit beta (Homo sapiens) (UniProt O14920); test: Inhibition of IKBKB (unknown origin) at 1000 nM in the presence of ATP by Kinome scan method relative to control
[23] = target: Serine/threonine-protein kinase PLK1 (Homo sapiens) (UniProt P53350); test: Inhibition of PLK1 (unknown origin) at 1000 nM in the presence of ATP by Kinome scan method relative to control
HCT-116 [24] = test: Induction of cell cycle arrest in human HCT-116 cells assessed as G0/G1 phase at 0.5 uM incubated for 6 hrs by flow cytometry analysis (Rvb=35.0%); assay type: functional
[25] = target: Mitogen-activated protein kinase 14 (Homo sapiens) (UniProt Q16539); test: Inhibition of MAPK14 (unknown origin) at 1000 nM in the presence of ATP by Kinome scan method relative to control
[26] = target: Dual specificity protein kinase CLK1 (Homo sapiens) (UniProt P49759); test: Inhibition of CLK (unknown origin) in human HCT-116 cells assessed as induction in alternative splicing effect in MRPS10-GUCA1B level incubated for 6 hrs by RT-PCR analysis; assay type: cell-based; details: dose 0.2-5 µM
Procedure, shortened: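 Cells exposed to graded T3 concentrations for 6 h (chosen to avoid cytotoxicity), with a DMSO vehicle control. Total RNA was reverse-transcribed with oligo-dT primers. Targeted splice or conjoined-gene products were quantified by real-time qPCR or by targeted next-generation sequencing. Conjoined-gene isoform expression was normalized to a sequenced housekeeping gene.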

HCT-116 [27] = test: Induction of apoptosis in human HCT-116 cells assessed as early apoptosis at 5 uM incubated for > 6 hrs by annexin V/PI staining based analysis (Rvb=3.29%); assay type: functional
[28] = Stability of compound in tissue culture medium assessed as remaining parent compound at 5.44 uM incubated for 6 hrs; assay type: physicochemical; details: read-out: Stability
HCT-116 [29] = test: Induction of cell cycle arrest in human HCT-116 cells assessed as sub G0/G1 phase at 1 uM incubated for 6 hrs by flow cytometry analysis (Rvb=1.6%); assay type: functional
[30] = target: Homeodomain-interacting protein kinase 1 (Homo sapiens) (UniProt Q86Z02); test: Inhibition of HIPK1 (unknown origin) at 100 nM in the presence of ATP by Kinome scan method relative to control
HCT-116 [31] = test: Induction of cell cycle arrest in human HCT-116 cells assessed as S phase at 10 uM incubated for 24 hrs by flow cytometry analysis (Rvb=46.4%); assay type: functional
HCT-116 [32] = test: Induction of cell cycle arrest in human HCT-116 cells assessed as G0/G1 phase at 5 uM incubated for 24 hrs by flow cytometry analysis (Rvb=35.7%); assay type: functional
[33] = target: Mast/stem cell growth factor receptor Kit (Homo sapiens) (UniProt P10721); test: Inhibition of KIT (unknown origin) at 100 nM in the presence of ATP by Kinome scan method relative to control

T1 sequence (Q00535 whole entry): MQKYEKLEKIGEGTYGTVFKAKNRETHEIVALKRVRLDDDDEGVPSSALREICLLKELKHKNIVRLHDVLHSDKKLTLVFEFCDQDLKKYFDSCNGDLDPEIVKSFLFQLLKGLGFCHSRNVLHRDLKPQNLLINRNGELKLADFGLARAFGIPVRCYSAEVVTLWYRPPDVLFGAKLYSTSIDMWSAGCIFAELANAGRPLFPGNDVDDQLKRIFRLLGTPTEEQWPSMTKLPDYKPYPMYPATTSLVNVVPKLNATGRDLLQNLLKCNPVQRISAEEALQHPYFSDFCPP
T1 sequence (Q15078 99-307 partner limits assumed): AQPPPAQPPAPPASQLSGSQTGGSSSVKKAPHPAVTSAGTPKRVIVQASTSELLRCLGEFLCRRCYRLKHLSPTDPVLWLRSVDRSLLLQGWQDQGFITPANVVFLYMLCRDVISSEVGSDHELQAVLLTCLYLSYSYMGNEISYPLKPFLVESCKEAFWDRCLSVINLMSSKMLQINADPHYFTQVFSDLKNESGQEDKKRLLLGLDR
Dual specificity protein kinase CLK1 (Homo sapiens), sequence (P49759 whole entry, looked up, canonical isoform): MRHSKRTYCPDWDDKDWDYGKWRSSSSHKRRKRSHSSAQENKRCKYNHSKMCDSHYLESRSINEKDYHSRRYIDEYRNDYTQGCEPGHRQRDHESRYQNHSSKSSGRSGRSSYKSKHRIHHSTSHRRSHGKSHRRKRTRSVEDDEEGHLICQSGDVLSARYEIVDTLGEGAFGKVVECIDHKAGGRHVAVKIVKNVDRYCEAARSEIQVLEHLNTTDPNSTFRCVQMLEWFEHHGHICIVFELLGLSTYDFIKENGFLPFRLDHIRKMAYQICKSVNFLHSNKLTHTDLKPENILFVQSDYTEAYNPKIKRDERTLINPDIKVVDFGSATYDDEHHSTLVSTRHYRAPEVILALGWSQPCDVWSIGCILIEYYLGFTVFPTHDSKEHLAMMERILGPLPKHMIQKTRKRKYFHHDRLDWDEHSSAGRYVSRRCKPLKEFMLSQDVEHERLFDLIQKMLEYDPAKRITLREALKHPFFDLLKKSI
Dual specificity tyrosine-phosphorylation-regulated kinase 4 (Homo sapiens), sequence (Q9NR20 whole entry): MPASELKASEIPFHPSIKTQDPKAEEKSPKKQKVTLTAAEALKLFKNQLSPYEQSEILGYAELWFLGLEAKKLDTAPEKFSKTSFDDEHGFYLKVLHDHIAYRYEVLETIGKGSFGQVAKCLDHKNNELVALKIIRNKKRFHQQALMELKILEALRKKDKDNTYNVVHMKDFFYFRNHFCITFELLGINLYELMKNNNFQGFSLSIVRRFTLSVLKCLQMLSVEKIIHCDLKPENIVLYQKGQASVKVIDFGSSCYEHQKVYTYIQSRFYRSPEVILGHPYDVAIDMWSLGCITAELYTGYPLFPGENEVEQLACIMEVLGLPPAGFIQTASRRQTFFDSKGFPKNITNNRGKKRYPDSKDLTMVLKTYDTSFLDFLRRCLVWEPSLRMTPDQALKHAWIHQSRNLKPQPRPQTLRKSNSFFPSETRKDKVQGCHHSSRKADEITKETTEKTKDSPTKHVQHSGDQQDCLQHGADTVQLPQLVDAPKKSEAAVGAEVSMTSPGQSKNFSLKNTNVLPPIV
Mitogen-activated protein kinase 14 (Homo sapiens), sequence (Q16539 whole entry): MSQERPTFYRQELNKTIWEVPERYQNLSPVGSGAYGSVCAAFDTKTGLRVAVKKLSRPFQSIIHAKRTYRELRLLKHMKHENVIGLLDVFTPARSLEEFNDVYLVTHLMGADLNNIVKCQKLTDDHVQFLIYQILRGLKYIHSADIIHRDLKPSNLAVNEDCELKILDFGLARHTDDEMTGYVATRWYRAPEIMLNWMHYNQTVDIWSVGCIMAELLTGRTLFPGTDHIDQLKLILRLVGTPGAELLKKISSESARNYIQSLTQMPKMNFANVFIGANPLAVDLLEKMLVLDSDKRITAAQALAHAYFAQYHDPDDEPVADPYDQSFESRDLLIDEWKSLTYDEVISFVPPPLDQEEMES
Mitogen-activated protein kinase 9 (Homo sapiens), sequence (P45984 whole entry, looked up): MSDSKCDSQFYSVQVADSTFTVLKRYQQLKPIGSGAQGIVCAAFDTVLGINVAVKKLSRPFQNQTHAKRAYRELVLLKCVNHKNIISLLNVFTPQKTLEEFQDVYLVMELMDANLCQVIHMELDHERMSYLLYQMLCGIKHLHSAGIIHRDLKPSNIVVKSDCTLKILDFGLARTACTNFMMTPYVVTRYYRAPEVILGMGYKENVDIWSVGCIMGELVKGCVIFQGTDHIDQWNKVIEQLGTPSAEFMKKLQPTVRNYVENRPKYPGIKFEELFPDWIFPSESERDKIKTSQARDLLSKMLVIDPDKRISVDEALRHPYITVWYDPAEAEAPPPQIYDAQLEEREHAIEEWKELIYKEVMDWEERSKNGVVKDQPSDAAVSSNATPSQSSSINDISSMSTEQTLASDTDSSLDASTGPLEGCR
Serine/threonine-protein kinase PLK1 (Homo sapiens), sequence (P53350 whole entry): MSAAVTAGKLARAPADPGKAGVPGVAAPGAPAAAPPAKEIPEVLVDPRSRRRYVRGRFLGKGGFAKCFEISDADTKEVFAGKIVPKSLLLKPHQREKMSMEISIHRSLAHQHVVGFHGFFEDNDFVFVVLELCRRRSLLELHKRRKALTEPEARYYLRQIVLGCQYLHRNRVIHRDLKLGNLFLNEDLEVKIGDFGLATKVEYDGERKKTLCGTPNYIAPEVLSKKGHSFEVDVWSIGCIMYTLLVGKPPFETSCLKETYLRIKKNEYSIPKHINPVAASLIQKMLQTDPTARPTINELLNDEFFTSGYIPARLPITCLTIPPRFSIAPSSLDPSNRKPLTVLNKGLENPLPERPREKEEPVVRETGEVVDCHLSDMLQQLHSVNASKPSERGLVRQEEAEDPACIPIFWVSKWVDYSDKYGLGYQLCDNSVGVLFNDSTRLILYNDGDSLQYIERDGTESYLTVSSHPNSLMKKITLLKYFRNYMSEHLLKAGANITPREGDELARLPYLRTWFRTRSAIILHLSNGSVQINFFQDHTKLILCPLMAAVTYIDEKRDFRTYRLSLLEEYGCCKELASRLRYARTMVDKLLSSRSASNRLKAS
Homeodomain-interacting protein kinase 2 (Homo sapiens), sequence (Q9H2X6 whole entry, looked up): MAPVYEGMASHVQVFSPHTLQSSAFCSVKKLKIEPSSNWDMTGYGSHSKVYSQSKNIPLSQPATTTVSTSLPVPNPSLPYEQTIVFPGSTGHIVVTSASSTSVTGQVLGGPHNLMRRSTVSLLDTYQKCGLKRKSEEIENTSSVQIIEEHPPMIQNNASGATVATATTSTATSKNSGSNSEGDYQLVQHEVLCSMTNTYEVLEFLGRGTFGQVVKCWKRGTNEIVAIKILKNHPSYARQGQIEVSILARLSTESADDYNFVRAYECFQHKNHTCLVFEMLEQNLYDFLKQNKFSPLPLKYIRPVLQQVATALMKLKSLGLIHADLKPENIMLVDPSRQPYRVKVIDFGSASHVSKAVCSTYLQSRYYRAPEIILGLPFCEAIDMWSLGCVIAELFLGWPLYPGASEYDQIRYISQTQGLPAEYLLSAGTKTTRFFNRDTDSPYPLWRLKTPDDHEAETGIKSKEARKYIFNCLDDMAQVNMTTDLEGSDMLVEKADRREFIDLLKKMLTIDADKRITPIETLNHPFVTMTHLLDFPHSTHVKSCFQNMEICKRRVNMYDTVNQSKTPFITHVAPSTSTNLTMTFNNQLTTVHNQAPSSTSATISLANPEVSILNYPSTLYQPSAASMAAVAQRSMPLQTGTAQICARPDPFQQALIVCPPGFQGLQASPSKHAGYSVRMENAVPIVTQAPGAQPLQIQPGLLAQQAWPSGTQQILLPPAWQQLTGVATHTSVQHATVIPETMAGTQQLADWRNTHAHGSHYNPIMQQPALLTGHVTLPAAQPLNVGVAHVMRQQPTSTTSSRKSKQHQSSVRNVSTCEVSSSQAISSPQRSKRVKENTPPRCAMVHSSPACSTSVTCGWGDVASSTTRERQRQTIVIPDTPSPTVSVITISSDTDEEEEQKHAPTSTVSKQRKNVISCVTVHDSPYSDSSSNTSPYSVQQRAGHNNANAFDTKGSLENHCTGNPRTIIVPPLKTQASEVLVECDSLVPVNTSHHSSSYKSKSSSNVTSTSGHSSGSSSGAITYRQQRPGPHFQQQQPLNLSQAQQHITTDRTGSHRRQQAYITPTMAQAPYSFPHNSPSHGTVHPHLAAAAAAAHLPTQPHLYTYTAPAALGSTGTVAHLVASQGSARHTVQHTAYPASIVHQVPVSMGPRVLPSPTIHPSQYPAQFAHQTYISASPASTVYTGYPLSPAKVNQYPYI
Inhibitor of nuclear factor kappa-B kinase subunit beta (Homo sapiens), sequence (O14920 whole entry): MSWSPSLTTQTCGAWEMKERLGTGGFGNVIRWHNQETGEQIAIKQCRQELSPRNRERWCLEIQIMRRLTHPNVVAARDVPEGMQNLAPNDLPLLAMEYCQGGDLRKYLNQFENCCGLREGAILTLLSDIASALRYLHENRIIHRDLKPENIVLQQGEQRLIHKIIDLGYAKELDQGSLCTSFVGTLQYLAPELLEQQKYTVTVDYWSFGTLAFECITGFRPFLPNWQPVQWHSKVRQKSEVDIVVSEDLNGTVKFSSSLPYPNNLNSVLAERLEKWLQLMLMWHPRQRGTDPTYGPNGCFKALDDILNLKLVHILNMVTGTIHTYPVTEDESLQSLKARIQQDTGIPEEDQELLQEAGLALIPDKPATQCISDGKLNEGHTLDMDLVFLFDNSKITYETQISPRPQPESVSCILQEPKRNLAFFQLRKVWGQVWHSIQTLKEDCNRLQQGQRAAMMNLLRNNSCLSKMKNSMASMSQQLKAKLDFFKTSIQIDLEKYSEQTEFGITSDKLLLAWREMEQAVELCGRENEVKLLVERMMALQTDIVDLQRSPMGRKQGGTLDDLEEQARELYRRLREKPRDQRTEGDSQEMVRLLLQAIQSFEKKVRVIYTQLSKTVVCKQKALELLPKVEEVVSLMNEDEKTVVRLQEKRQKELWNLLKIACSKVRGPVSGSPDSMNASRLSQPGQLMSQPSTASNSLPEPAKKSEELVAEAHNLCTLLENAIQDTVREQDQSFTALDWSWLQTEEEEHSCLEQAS

**Q.** With `CN1CCN(C(=O)C(C)(C)c2ccc(C(=O)Nc3cn4cc(-c5ccncc5)ccc4n3)cc2)CC1` [T3-CLK] as the molecule, how does the inhibition [1] read?
**A.** Its inhibition is -10%.

**Q.** And the inhibition [2]?
**A.** The inhibition was -8%.

**Q.** What about the Activity (HCT-116 [3]) of the same molecule?
**A.** Its Activity is 45.5%.

**Q.** And the inhibition [4]?
**A.** The inhibition was “Active”.

**Q.** And the Activity (HCT-116 [5])?
**A.** The Activity was 37.7%.

**Q.** What about the Activity (HCT-116 [6]) of the same molecule?
**A.** Its Activity is 13.1%.

**Q.** And the inhibition [7]?
**A.** The inhibition was 2%.

**Q.** And the inhibition [8]?
**A.** The inhibition was -2%.

**Q.** And the inhibition [9]?
**A.** The inhibition was -4%.

**Q.** What about the inhibition [10] of the same molecule?
**A.** The inhibition was 4%.

**Q.** And the Activity (HCT-116 [11])?
**A.** Its Activity is 20.5%.

**Q.** And the Activity (HCT-116 [12])?
**A.** The Activity was 34.5%.

**Q.** And the Activity (HCT-116 [13])?
**A.** Its Activity is 7.46%.

**Q.** What about the inhibition [14] of the same molecule?
**A.** The inhibition was 5%.

**Q.** What about the Activity (HCT-116 [15]) of the same molecule?
**A.** The Activity was 18.4%.

**Q.** And the Activity (HCT-116 [16])?
**A.** Its Activity is 7.3%.

**Q.** What about the inhibition [17] of the same molecule?
**A.** Its inhibition is -1%.

**Q.** What about the inhibition [18] of the same molecule?
**A.** The inhibition was 5%.

**Q.** And the inhibition [19]?
**A.** The inhibition was -3%.

**Q.** And the inhibition [20]?
**A.** Its inhibition is 17%.

**Q.** And the inhibition [21]?
**A.** Its inhibition is -1%.

**Q.** What about the inhibition [22] of the same molecule?
**A.** The inhibition was -5%.

**Q.** And the inhibition [23]?
**A.** The inhibition was 2%.

**Q.** What about the Activity (HCT-116 [24]) of the same molecule?
**A.** The Activity was 18.4%.

**Q.** What about the inhibition [25] of the same molecule?
**A.** Its inhibition is 6%.

**Q.** What about the inhibition [26] of the same molecule?
**A.** The inhibition was “Dose-Dependent Effect”.

**Q.** What about the Activity (HCT-116 [27]) of the same molecule?
**A.** The Activity was 4.32%.

**Q.** What about the remaining at 6 h, 5.44 µM [28] of the same molecule?
**A.** Its remaining at 6 h, 5.44 µM is 98.9%.

**Q.** What about the Activity (HCT-116 [29]) of the same molecule?
**A.** The Activity was 1.5%.

**Q.** What about the inhibition [30] of the same molecule?
**A.** The inhibition was -1%.

**Q.** And the Activity (HCT-116 [31])?
**A.** The Activity was 41%.

**Q.** And the Activity (HCT-116 [32])?
**A.** The Activity was 13.3%.

**Q.** What about the inhibition [33] of the same molecule?
**A.** Its inhibition is 11%.

Reference: ChEMBL document CHEMBL5696444 (Nat Commun, 2017)
